Screening results as filed in PubChem BioAssay.
S100A4 inh HTS: blocks human S100A4 binding to myosin IIA peptide | hit rate 0.14% among 360,000 | inhibition, % at 10.7 µM | S100A4/TAMRA-MyoIIA peptide fluorescence polarization;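 active = mean inhibition of at least 70% across replicates, with every replicate also reaching that level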
Target sequence (P26447 whole entry, looked up): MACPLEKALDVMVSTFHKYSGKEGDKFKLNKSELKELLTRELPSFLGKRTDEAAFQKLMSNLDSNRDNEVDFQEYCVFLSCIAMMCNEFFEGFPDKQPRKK
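Assay system: human S100A4 monomer with TAMRA-labelled myosin IIA peptide / Buffer or medium: Calcium-containing HEPES buffer, pH 7.2 / Reagent: TAMRA-labelled myosin IIA heavy-chain peptide probe, 5 nM / Compound: one dose per compound / Timing: polarization read 5 min after assay mix addition, stable 5–60 min / Benchmarks: neutral control DMSO, positive control TFP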
ERAP1 inh: inhibitors of human ERAP1 aminopeptidase; hit rate 0.15% among 340,000; recombinant ERAP1, Leu-AMC fluorescence, 60 min; inhibition, % at 10.7 µM; Q9NZ08; AID 652197;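 active = mean replicate inhibition of at least 30%, or all replicates individually reaching that 30% level; inactive = mean below 30% and not every replicate reaching it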
SIRT5 inh: blocks human SIRT5 desuccinylation of peptide | AID 652115 | hit rate 1.1% among 330,000 | Purified SirT5, succinyl-peptide AMC, trypsin-coupled fluorescence | Q9NXA8 | inhibition, % at 15 µM; in the data active = inhibition above about 15%
Target sequence (Q9NXA8 whole entry, looked up): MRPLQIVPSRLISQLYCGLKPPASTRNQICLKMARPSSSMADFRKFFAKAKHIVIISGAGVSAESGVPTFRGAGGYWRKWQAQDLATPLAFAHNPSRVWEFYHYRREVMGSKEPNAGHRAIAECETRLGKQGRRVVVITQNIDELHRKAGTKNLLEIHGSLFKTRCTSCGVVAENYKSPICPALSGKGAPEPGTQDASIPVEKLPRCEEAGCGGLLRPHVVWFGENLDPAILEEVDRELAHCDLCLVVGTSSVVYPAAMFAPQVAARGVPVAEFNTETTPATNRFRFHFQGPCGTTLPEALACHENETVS
Ecoli rRNA inh: inhibitors of bacterial rRNA selective over humanized ribosomes; E. coli WT GFP vs humanized-ribosome RFP mutants, fluorescence, 24 h; hits give low values; DMSO median 0, no signal -100; GFP signal change (wild-type ribosome), % (concentration not given with the values); hit rate 1.6% among 350,000;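 active = significant combined selectivity score with lowered wild-type GFP, culture density cut under 30%, mutant RFP and density less affected; inactive = any of these conditions unmet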
CFTR F508del cor: correctors of CFTR F508del function in bronchial epithelial cells; hit rate 0.36% among 350,000; activity (quench increase), % at 7.58 µM; CFBE cells, YFP halide quenching; stimulated with forskolin plus potentiator P3; % fluorescence drop versus neutral controls;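 active = mean added fluorescence quench of at least 8% versus neutral control, with both replicates also reaching 8%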;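 also: cells transiently co-express mutant CFTR-F508del with the halide-sensitive YFP; corrector assay measuring rescue of mutant channel to the surface after 24 h compound exposure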
Hits are given with their value; . = inactive; / = no result given. Compounds with a hit are over-represented: about 3.1% of the library has one in this group of screens.

SMILES	S100A4 inh HTS	ERAP1 inh	SIRT5 inh	Ecoli rRNA inh	CFTR F508del cor
COc1cccc(NC(=O)COc2cccc3c2CCNC3=O)c1	.	.	.	.	.
CC(=O)c1ccc(S(=O)(=O)Nc2ccc(S(=O)(=O)N3CCCCC3)cc2)cc1	.	.	.	.	.
C/C(=N\NC(N)=O)c1ccccc1	.	.	.	.	.
Cn1cnc2nc[nH]c2c1=S	.	.	.	/	16.0
CC(C)CC#Cc1ccc([C@H]2[C@H]3CN(C(=O)Cc4cccnc4)CC(=O)N3[C@H]2CO)cc1	107	.	.	.	.
O=C(CCNS(=O)(=O)c1cccc(C(F)(F)F)c1)NC1CC1	.	.	.	.	16.0
COc1nc(N)nc(NC(=O)c2cccs2)c1N=O	.	.	.	.	11
O=C(C[C@H]1CC[C@@H]2[C@H](COC[C@@H](O)CN2C(=O)Nc2cc(Cl)cc(Cl)c2)O1)N1CCOCC1	/	/	/	-33.5	.
CCn1c(SCC(=O)N/N=C/c2cc(OC)c(OC)c(OC)c2)nc2ccccc21	.	.	.	/	/
C[C@@H]1CN([C@@H](C)CO)C(=O)c2cc(NC(=O)CCC(F)(F)F)ccc2O[C@H]1CN(C)CC1CCCCC1	.	.	.	.	.
Cc1ccc2[nH]c(C(=O)N/N=C/c3ccccc3O)c(C)c2c1	.	.	.	.	8.4
COc1ccc(C)cc1NC(=O)c1cccc(C(=O)Nc2cc(C)ccc2OC)c1	.	.	15.8	.	.
Fc1cccc(COc2ccccc2C(=S)N2CCCC2)c1	.	.	.	-30	.
COc1ccc(NC(=O)Nc2ccc3c(c2)[C@H]2C[C@H](CC(=O)O)O[C@@H](CO)[C@H]2O3)cc1	.	.	.	.	.
CO[C@@H](CN(C)S(=O)(=O)c1ccc(Cl)cc1)[C@@H](C)CN(Cc1ccccc1Cl)[C@@H](C)CO	.	.	.	.	.
CC(C)Cc1cc(C(=O)N2CCC(N3CCC(C(=O)NC4CC4)CC3)CC2)n[nH]1	.	.	17	.	.
O=C(CSC(=S)N1CCCC1)c1cc(Br)cc(Br)c1O	.	.	.	-30	/
Cc1[nH]c2ccccc2c1CCNC(=O)c1c(N)no[n+]1[O-]	.	.	.	-21	.
COc1ccc(NC(=O)Nc2ccc3c(c2)C(=O)N([C@@H](C)CO)C[C@@H](C)[C@@H](CN(C)C(=O)NC(C)C)OCCCC[C@H](C)O3)cc1	.	.	.	.	.
CO[C@H]1CN(C)C(=O)c2cc(NC(=O)c3ccc(F)cc3)ccc2OC[C@@H](C)N(C(C)=O)C[C@@H]1C	.	.	.	.	.
COCCN1C(=O)c2ccccc2C1c1nnnn1-c1ccc2c(c1)OCCO2 (stereo unspecified)	.	/	.	.	.
CCN1CCN(c2c(Cl)cccc2NC(=O)c2ccc([N+](=O)[O-])o2)CC1	.	.	.	-17.4	.
CCOc1ccc(NC(=S)NNC(=O)c2ccc(Br)cc2)cc1	.	.	.	-14.9	.
Cc1ccc(C)c(OCC(=O)NNC(=O)c2ccc(NC(=O)C3CC3)cc2)c1	.	.	.	-36.8	.
CC(C)NC(=O)Nc1ccc2c(c1)C(=O)N([C@@H](C)CO)C[C@@H](C)[C@H](CN(C)CC1CC1)OCCCC[C@@H](C)O2	.	.	.	.	.
SMILES	S100A4 inh HTS	ERAP1 inh	SIRT5 inh	Ecoli rRNA inh	CFTR F508del cor
O=C(C[C@@H]1C[C@H]2c3cc(NC(=O)c4ccc5c(c4)OCO5)ccc3O[C@H]2[C@H](CO)O1)NCc1cccc(F)c1	.	.	.	.	.
CCC(=O)Nc1ccc2c(c1)C(=O)N(C)[C@H]1CC[C@@H](CC(=O)NCc3ccccc3)O[C@H]1CO2	.	.	.	.	.
Cc1ccc(SCCC(=O)NC2CC2)cc1	.	.	16	.	.
CCCCn1c(O)c(/C=C2\C=Nc3ccccc32)c(=O)[nH]c1=O	81	.	.	.	.
NS(=O)(=O)c1ccc(NC(=O)Nc2ccc(S(N)(=O)=O)cc2)cc1	.	/	15.1	.	.
O=C(N/N=C/c1cn(Cc2cccc(F)c2)c2ccccc12)c1cc(O)cc(O)c1	.	.	.	-24	.
C[C@H]1CCCCO[C@H](CN(C)S(=O)(=O)c2cn(C)cn2)[C@@H](C)CN([C@@H](C)CO)C(=O)c2cc(NC(=O)Nc3ccccc3)ccc2O1	.	.	.	.	.
CCn1cnc2c(Nc3cc(F)cc(F)c3)nc(C#N)nc21	.	.	.	.	.
Nc1[nH]c(C(=O)c2ccccc2)c(-c2ccccc2Br)c1C(=O)c1ccccc1	.	.	.	-41	.
CC(C)Cc1ccc(C(C)C(=O)Nc2ccc(O)cc2)cc1 (stereo unspecified)	.	.	.	.	.
C[C@@H]1CN([C@@H](C)CO)C(=O)c2cccc(NS(=O)(=O)c3ccc(Cl)cc3)c2O[C@@H]1CN(C)Cc1ccc(C(F)(F)F)cc1	.	.	.	.	.
Cc1cc2ccccn2c1C(=O)Nc1cccc(Cl)c1	.	.	.	-33	.
O=C(C[C@H]1C[C@H]2c3cc(NC(=O)Cc4ccncc4)ccc3O[C@H]2[C@H](CO)O1)NCc1cccc(F)c1	.	.	.	.	.
C/C=C/c1ccc([C@@H]2[C@H](CN(C)S(=O)(=O)c3ccccc3)N[C@@H]2CO)cc1	/	/	/	.	.
CCN(C[C@H]1[C@@H](c2ccc(-c3ccccc3F)cc2)[C@@H](CO)N1C(C)=O)C(C)=O	.	.	22.1	.	.
O=C(OCc1cn([C@H]2CN(Cc3cccs3)[C@@H](c3ccc(Cl)cc3)C[C@@H]2O)nn1)c1ccccc1	.	.	.	.	.
C[C@H](CO)N1C[C@H](C)[C@H](CN(C)Cc2ccc(Cl)c(Cl)c2)Oc2ccc(NS(=O)(=O)c3cccs3)cc2CC1=O	.	.	.	.	.
O=C(NCC[C@H]1CC[C@@H](NC(=O)c2ccccc2F)[C@H](CO)O1)c1cnccn1	.	.	.	.	.
O=C(C[C@H]1CC[C@@H](NC(=O)Nc2ccccc2F)[C@@H](CO)O1)NCc1ccc(Cl)cc1	.	.	.	.	.
Cn1cnc2c(N/N=C/c3cccs3)ncnc21	.	/	15	.	.
O=C(NCc1ccccc1)C1Cc2c(-c3cccc(F)c3)ccnc2O1 (stereo unspecified)	.	.	/	.	9.1
Cc1c(C2Nc3ccccc3C2C)[nH]c2ccccc12 (stereo unspecified)	.	.	/	.	10
Cc1noc(C)c1S(=O)(=O)Nc1ccc2c(c1)C(=O)N([C@H](C)CO)C[C@@H](C)[C@H](CN(C)C(=O)Nc1cccc3ccccc13)O2	.	.	.	.	.
CO[C@H]1CN(C)C(=O)c2ccc(NC(=O)Nc3ccc(C(F)(F)F)cc3)cc2OC[C@H](C)NC[C@H]1C	.	.	15	.	.
COc1ccc(NC(=O)N(C)C[C@@H]2Oc3ccc(NC(=O)Cn4cnnn4)cc3C(=O)N([C@H](C)CO)C[C@H]2C)cc1	.	.	.	.	.
